A3G deaminase: APOBEC3G DNA deaminase inhibitors, primary screen, biochemical, fluorescence, single-stranded DNA substrate, uHTS. inhibition, % at 20 µM. actives 0.28% (n = 330,000). DNA dC->dU-editing enzyme APOBEC-3G (Homo sapiens), Q9HC16. recombinant A3G, ssDNA deamination FAM/TAMRA fluorescence;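 active means inhibition of at least 40% at 20 µM, with no more than 30% in the related APOBEC3A deaminase screen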
ASAP1 GAP inh: inhibitors of human ASAP1 ArfGAP activity, primary screen, biochemical, fluorescence polarization | Arf-GAP with SH3 domain, ANK repeat and PH domain-containing protein 1 (Homo sapiens), … | ASAP1-stimulated ARF1 GTP hydrolysis, GDP FP detection | inhibition, % at 16.5 µM | actives 0.19% (n = 360,000); in the data active means inhibition above about 25%
Target sequence (Q9ULH1 325-724 limits assumed): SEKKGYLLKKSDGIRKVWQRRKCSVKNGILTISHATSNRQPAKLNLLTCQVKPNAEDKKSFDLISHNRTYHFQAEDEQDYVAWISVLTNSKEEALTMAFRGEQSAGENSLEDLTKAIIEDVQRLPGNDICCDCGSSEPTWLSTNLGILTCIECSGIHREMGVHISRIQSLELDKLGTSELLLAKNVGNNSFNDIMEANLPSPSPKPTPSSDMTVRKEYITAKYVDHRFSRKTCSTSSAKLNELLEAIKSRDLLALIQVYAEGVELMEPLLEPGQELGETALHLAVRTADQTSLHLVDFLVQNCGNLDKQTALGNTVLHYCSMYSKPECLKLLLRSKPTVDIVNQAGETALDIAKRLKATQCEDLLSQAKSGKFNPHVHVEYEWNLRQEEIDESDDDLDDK
Statin myotox sup: suppressors of statin myotoxicity in C2C12 myotubes, primary screen, cell-based, single point, plate reader; C2C12 myotubes + simvastatin, ATP luminescence, 48 h; scaled: DMSO 0, geranylgeraniol control 100; rescue of ATP level, % at 7.49 µM; actives 0.78% (n = 330,000);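 active means mean ATP rescue above about 67%, or every replicate alone reaching that limit, limit read from the data, passing the limit was not always enough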;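 further: myotubes were challenged with 10 µM simvastatin during compound exposure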
Mot1-301 SUMO: yeast Mot1-301 growth rescue at high temperature, primary screen, SUMOylation pathway inhibitor project, S. cerevisiae, ATP luminescence, 38.5C; S. cerevisiae Mot1-301 growth rescue; percent above DMSO median, 100 means doubled; growth rescue, % at 18.8 µM; actives 1% (n = 320,000); AID 2716, 2010;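 active means every valid replicate shows activation above 250% relative to neutral control wells; inactive means the rest, any valid replicate at or below 250%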
A3A deaminase: APOBEC3A ssDNA deaminase inhibitors, primary screen, selectivity assay for APOBEC3G inhibitor project, biochemical, FAM/TAMRA oligo cleavage fluorescence; DNA dC->dU-editing enzyme APOBEC-3A (Homo sapiens), P31941; actives 0.41% (n = 330,000); inhibition, % at 20 µM; recombinant A3A, FAM/TAMRA ssDNA deamination fluorescence;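 active means at least 40% inhibition at 20 µM here, with at most 30% in a related deaminase screen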
Target sequence (P31941 whole entry, looked up): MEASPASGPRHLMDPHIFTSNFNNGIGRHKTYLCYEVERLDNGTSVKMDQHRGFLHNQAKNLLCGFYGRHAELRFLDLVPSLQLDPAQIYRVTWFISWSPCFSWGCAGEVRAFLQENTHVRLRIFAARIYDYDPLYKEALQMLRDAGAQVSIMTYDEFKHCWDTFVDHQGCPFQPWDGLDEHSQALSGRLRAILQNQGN
ARFGAP1 inh: inhibitors of rat ARFGAP1 GAP activity, primary screen, biochemical, fluorescence polarization, GDP tracer. Arfgap1-stimulated ARF1 GTP hydrolysis, GDP FP detection. actives 0.26% (n = 360,000). inhibition, % at 16.5 µM;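 active means inhibition above a per-plate limit, mean inhibition of low control wells plus 3 SD, cut at about 25% in these data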
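Assay system: Rat Arfgap1 GAP domain (His6, aa 1-136), purified enzyme | Buffer or medium: HEPES 25 mM pH 7.5, NaCl 150 mM, MgCl2, DTT | Schedule: GTP hydrolysis reaction 2 h at 25 °C | Signal: FP of antibody-bound GDP Alexa 633 tracer, ex 620/em 688 nm | Measure: Percent inhibition of Arfgap1-stimulated GTP hydrolysis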
Yeast Mot1 SUMO: growth restoration of Mot1-301 yeast on galactose, dose response, SUMO pathway inhibitor project, whole organism, S. cerevisiae, ATP luminescence, cherry-picked samples. shares compounds with Mot1-301 SUMO. S. cerevisiae Mot1-301 galactose growth, 24 h; -100 = growth of slx-deleted rescue strain. growth activity, percent, % at 42 µM. 2,300 tested, under 10 active. AID 493004, 2010;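 active means Signal drops as the depositor expects, and the fitted half-maximal dose is no more than ten times the top valid tested dose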;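 further: more negative values mean stronger growth rescue toward the control strain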
Hits are given with their value; n = inactive; x = no result given; + = active, no number. Sampled rows, rich in hits. Any-hit rate of the full collection: about 2.1%.

SMILES | A3G deaminase | ASAP1 GAP inh | Statin myotox sup | Mot1-301 SUMO | A3A deaminase | ARFGAP1 inh | Yeast Mot1 SUMO
COC(=O)C12CCC3(SCCS3)C(C(=O)OC)(CCC13SCCS3)C2 | n | n | n | 522.7 | n | n | n
CCN1CCN(c2cc(C)c3cc(NC(=O)CCC(=O)Nc4ccc(OC)c(OC)c4)ccc3n2)CC1 | n | n | n | n | n | n | x
CCC(=O)Nc1nc(CC(=O)Nc2ccccc2OC)cs1 | n | n | n | + | n | n | n
COc1cccc(CN(Cc2ccco2)C(c2ccc(F)cc2)c2nnnn2C(C)(C)C)c1 (centres undefined) | n | n | n | n | n | n | x
O=C(c1ccco1)N(Cc1ccc(Cl)cc1)Cc1ccco1 | n | n | n | n | n | n | x
CCOC(=O)c1[nH]c2c(c1C)C(=O)CC(c1ccco1)C2 (centres undefined) | n | n | n | n | n | n | x
CC1CCCN(c2ccc([N+](=O)[O-])s2)C1 (centres undefined) | x | n | x | x | x | n | x
CCN(Cc1ccccc1)Cc1ccc(OCc2ccccc2)c(OC)c1 | n | n | n | 365.4 | n | n | n
COC(=O)c1ccc(NC(=S)NC(=O)C2CCC2)cc1 | n | n | x | n | n | n | x
COC(=O)C1CC2(C(=O)OC)CC(C(=O)OC)(CC(C(=O)OC)C2=O)C1=O (centres undefined) | x | n | n | x | x | n | x
CN1CCN(c2oc(-c3ccco3)nc2S(=O)(=O)c2ccccc2)CC1 | n | n | n | n | n | n | x
CCN(CC)C(=O)C1CCCN(c2ccc([N+](=O)[O-])cc2/C=N/NC(=O)c2cccc(Br)c2)C1 (centres undefined) | n | n | n | 648.2 | n | n | n
Cc1cc(NC(=O)c2ccc(N3C(=O)C4C5C=CC(C5)C4C3=O)cc2)no1 (centres undefined) | n | n | x | n | n | n | x
COc1cccc(CNC(=O)C[C@@H]2CC[C@H](NC(=O)C3CCOCC3)[C@H](CO)O2)c1 | x | x | n | x | x | x | x
CC(C)NC(=O)NC(=O)COC(=O)CCCSc1nc2ccccc2s1 | n | n | n | 504.6 | n | n | n
COc1ccc(CCC(=O)Nc2ccc3c(c2)OCO3)cc1 | n | n | n | 563 | n | n | n
COC(=O)c1sc2ccccc2c1NC(=O)c1ccc(S(=O)(=O)N2CCCC(C)C2)cc1 (centres undefined) | n | n | n | 511.3 | n | n | n
Cn1cnc(S(=O)(=O)N[C@H]2C=C[C@H](CC(=O)NCC3CC3)O[C@H]2CO)c1 | x | x | n | x | x | x | x
CC(=O)NCCc1nc2cc(NC(=O)c3ccc(F)cc3)ccc2n1C | n | n | n | 741.0 | n | n | n
O=C(CCN1CCc2ccccc2C1)Nc1ccc(F)c(F)c1 | n | n | x | n | n | n | x
CN(C)c1ccc(C(CNS(=O)(=O)c2ccc([N+](=O)[O-])cc2)N2CCOCC2)cc1 (centres undefined) | n | n | n | 575.4 | n | n | n
CCOc1ccc(C(NC(=O)CC)c2c(O)ccc3ccccc23)cc1 (centres undefined) | n | n | n | n | n | n | x
Cc1nn(C(C)(C)C)c(OC(=O)c2ccc3c(c2)OCO3)c1Sc1ccccc1 | n | n | x | n | n | n | x
CC(C)C(=O)NNc1ccc(C(F)(F)F)cn1 | n | n | x | 585.8 | n | n | n
Cc1nc(N)c(Cc2ccccc2F)c(N)n1 | n | n | n | 433.4 | n | n | n
SMILES | A3G deaminase | ASAP1 GAP inh | Statin myotox sup | Mot1-301 SUMO | A3A deaminase | ARFGAP1 inh | Yeast Mot1 SUMO
CCc1n[nH]c(=S)n1/N=C/c1cccc2ccccc12 | n | n | n | n | n | n | x
CCOc1cc(/C=C2\NC(=O)NC2=O)ccc1OC(C)C(=O)O (centres undefined) | n | n | n | 514 | n | n | n
O=C(Nc1ccc2[nH]c(=O)[nH]c2c1)c1c(F)c(F)c(F)c(F)c1F | n | n | x | 613.3 | n | n | n
CC(NC(=O)C[n+]1cccc(Br)c1)c1ccccc1 (centres undefined) | n | n | n | n | n | n | x
O=C(CSc1cccc2cccnc12)OCC(=O)c1ccc(Br)cc1 | n | n | n | n | n | n | x
C=CCn1c(-c2cccnc2Cl)nc2cc(Cl)c(Cl)cc21 | n | n | n | n | n | n | x
Cc1cc(=O)oc(C)c1C(=O)Nc1ccc(Cl)cn1 | n | n | n | 421.3 | n | n | n
Cc1noc(C)c1NC(=O)Nc1cccc2c1O[C@@H](CN(C)C(=O)NC1CCCCC1)[C@@H](C)CN([C@@H](C)CO)C2=O | x | x | n | x | x | x | x
Cc1ccc(S(=O)(=O)Nc2ccc3c(c2)C(=O)N([C@@H](C)CO)C[C@H](C)[C@H](CN(C)C(=O)c2ccncc2)OCCCC[C@@H](C)O3)cc1 | x | x | n | x | x | x | x
CC[C@H]1CCCCc2ccccc2[C@@H](C(=O)C[C@@H](O)CC(C)=O)OC1=O | n | n | n | 527 | n | n | n
O=C(OCC(=O)N1CCN(c2ccccc2)CC1)c1nc(Cl)ccc1Cl | n | n | n | 640.6 | n | n | n
COc1cc2cc(C)c3nnc(SCC(=O)Nc4cc(C)on4)n3c2cc1OC | n | n | x | 421.1 | n | n | n
COCCNC(=O)C(=O)NCC1OCCN1C(=O)c1ccc(Cl)cc1 (centres undefined) | n | n | n | 525.5 | n | n | n
Cn1c(=O)[nH]c(=O)c2c1nc(NCCN)n2CCOc1ccccc1 | n | n | n | 460.6 | n | n | n
Cc1nn(CCCC(=O)Nc2ccccn2)c(C)c1[N+](=O)[O-] | n | n | x | n | n | n | x
